One assay deals with PC-3. Briefly: Antiproliferative activity against androgen-insensitive human PC-3 cells assessed as inhibition of cell growth incubated for 48 hrs by MTT assay. In kind it is functional, cell-based. Conditions: PC-3, 48 h. The essentials: (§1)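 MTT assay. Cells were seeded at 8 × 10^3/well and left overnight, then grown 48 h in fresh medium with a range of compound concentrations. They were stained with 0.5 mg/mL MTT for 3 h, solubilised in 10% Triton X-100 in acidic isopropanol (0.1 N HCl), and read at 590 nm. Growth inhibition was calculated against control plates fixed on the treatment day. LNCaP and PC3 were kept in RPMI with 10% calf serum. Three replicate wells per condition, three independent repeats.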
A general note: Tetrazolium assays rely on reduction of a dye to a coloured formazan, in cell work by metabolically active cells.

A further assay deals with DU-145. Description: Antiproliferative activity against androgen-insensitive human DU-145 cells assessed as inhibition of cell growth incubated for 48 hrs by MTT assay. Format: functional, cell-based. Conditions: DU-145, 48 h.
The test system of assay [1] is LNCaP. Briefly: Antiproliferative activity against androgen-sensitive human LNCaP cells assessed as inhibition of cell growth incubated for 48 hrs by MTT assay. Format: functional, cell-based. A digest of the protocol:
as §1

Assay [2] deals with LNCaP. Description: Antiproliferative activity against androgen-sensitive human LNCaP cells assessed as inhibition of DHT-induced cell growth at 0.25 uM incubated for 48 hrs by MTT assay relative to non-stimulation. In kind it is functional. The arrangement: scale not given: the % may be the effect or the level left. The essentials: (§2)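 LNCaP cells were seeded at 8 × 10^3/well in medium with 10% FBS and grown 48 h. They were then exposed for 48 h to 0.1 nM testosterone or DHT, alone or with compound at 0.125, 0.25, 0.5 or 1 μM. Vehicle control was 0.1% DMSO. Read-out was MTT for 3 h at 37 °C, then OD 590 nm, given as fold proliferation versus vehicle. Triplicate wells, three independent repeats; SEM, n = 3.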

The test system of assay [3] is LNCaP. Briefly: Antiproliferative activity against androgen-sensitive human LNCaP cells assessed as inhibition of DHT-induced cell growth at 0.125 uM incubated for 48 hrs by MTT assay relative to non-stimulation. The arrangement: scale not given: the % may be the effect or the level left. In kind it is functional. A digest of the protocol: (§3)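 LNCaP cells seeded at 8 × 10^3/well in RPMI with 10% FBS and grown 48 h. Then treated with 0.1 nM DHT alone or with test agent at 0.125, 0.25, 0.5 or 1 μM for 48 h. Control was 0.1% DMSO. MTT for 3 h at 37 °C, OD read at 590 nm. Growth expressed as fold of DMSO control. Triplicate wells, three independent repeats.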

Assay [4] addresses T1, Cytochrome P450 3A4 (Homo sapiens, UniProt P08684). Briefly: Inhibition of human CYP3A4 assessed as dissociation constant. Format: ADME. A digest of the protocol:
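Spectral titration of 2 μM codon-optimized full-length human CYP3A4 in 0.1 M phosphate pH 7.4 with 20% glycerol and 1 mM DTT, at ambient temperature. Ligand was added from DMSO in small aliquots, keeping final solvent below 2%. Absorbance difference spectra were recorded, and Kd was taken from hyperbolic or quadratic fits to the titration plots.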

Assay [5] relates to LNCaP. Description: Antiproliferative activity against androgen-sensitive human LNCaP cells assessed as inhibition of testosterone-induced cell growth at 0.5 uM incubated for 48 hrs by MTT assay relative to non-stimulation. The arrangement: scale not given: the % may be the effect or the level left. Format: functional. The essentials:
(§4)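 Androgen-stimulated proliferation in LNCaP: cells seeded at 8 × 10^3/well in RPMI with 10% FBS and grown 48 h. Then exposed 48 h to 0.1 nM testosterone alone or combined with test agent at 0.125–1 μM. Vehicle control was 0.1% DMSO. Read-out was MTT (3 h, 37 °C) at OD 590 nm, as fold induction versus vehicle. Triplicate wells ×3 repeats.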

For assay [6], the system named is LNCaP. Briefly: Antiproliferative activity against androgen-sensitive human LNCaP cells assessed as inhibition of DHT-induced cell growth at 1 uM incubated for 48 hrs by MTT assay relative to non-stimulation. In kind it is functional. The arrangement: scale not given: the % may be the effect or the level left. The essentials:
as §3

In assay [7] the target is T1, Cytochrome P450 3A4. Briefly: Inhibition of recombinant human CYP3A4 using BFC as substrate. In kind it is ADME. A digest of the protocol: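 Codon-optimized full-length recombinant human CYP3A4 in a soluble reconstituted system. Activity measured was debenzylation of 7-benzyloxy-4-(trifluoromethyl)coumarin; IC50 values were determined.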
In assay [8] the test system is LNCaP. Briefly: Antiproliferative activity against androgen-sensitive human LNCaP cells assessed as inhibition of testosterone-induced cell growth at 0.25 uM incubated for 48 hrs by MTT assay. In kind it is functional. The arrangement: scale not given: the % may be the effect or the level left. A digest of the protocol: as §4
For assay [9], the system named is LNCaP. Briefly: Antiproliferative activity against androgen-sensitive human LNCaP cells assessed as inhibition of testosterone-induced cell growth at 1 uM incubated for 48 hrs by MTT assay relative to non-stimulation. Format: functional. The arrangement: scale not given: the % may be the effect or the level left. A digest of the protocol:
as §2

Assay [10] has as its system LNCaP. Briefly: Antiproliferative activity against androgen-sensitive human LNCaP cells assessed as inhibition of testosterone-induced cell growth at 0.125 uM incubated for 48 hrs by MTT assay relative to non-stimulation. In kind it is functional. The arrangement: scale not given: the % may be the effect or the level left. The essentials: as §4
Assay [11] relates to LNCaP. Description: Antiproliferative activity against androgen-sensitive human LNCaP cells assessed as inhibition of DHT-induced cell growth at 0.5 uM incubated for 48 hrs by MTT assay relative to non-stimulation. Format: functional. The arrangement: scale not given: the % may be the effect or the level left. The essentials: as §3
For assay [12], the system named is LNCaP. Description: Antiproliferative activity against androgen-sensitive human LNCaP cells assessed as inhibition of DHT-induced cell growth at 0.125 uM incubated for 48 hrs by MTT assay. Format: functional. The arrangement: scale not given: the % may be the effect or the level left. A digest of the protocol: as §3

T1 sequence (P08684 whole entry): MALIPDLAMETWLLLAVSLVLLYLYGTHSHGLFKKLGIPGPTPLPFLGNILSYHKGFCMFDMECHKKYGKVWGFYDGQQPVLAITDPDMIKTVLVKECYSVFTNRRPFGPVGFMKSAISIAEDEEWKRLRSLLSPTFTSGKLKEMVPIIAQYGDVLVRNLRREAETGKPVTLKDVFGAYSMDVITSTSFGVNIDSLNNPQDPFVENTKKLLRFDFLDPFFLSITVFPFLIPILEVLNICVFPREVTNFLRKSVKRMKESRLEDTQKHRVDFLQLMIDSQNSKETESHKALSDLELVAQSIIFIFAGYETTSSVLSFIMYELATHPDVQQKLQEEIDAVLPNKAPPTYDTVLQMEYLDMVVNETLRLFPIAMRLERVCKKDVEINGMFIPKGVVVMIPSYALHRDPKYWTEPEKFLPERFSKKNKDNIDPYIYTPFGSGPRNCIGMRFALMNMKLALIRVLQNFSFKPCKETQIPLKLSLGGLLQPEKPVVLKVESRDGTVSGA

As to `C[C@]12CC[C@H]3[C@@H](C([C@H]4C=CC[C@H]5C(=O)OC(=O)[C@@H]45)CC4=CC(=O)CC[C@@]43C)[C@@H]1CC[C@@H]2O` (some centres not stated), the half-maximal inhibitory concentration (IC50) amounted to 62.5 µM in the assay on PC-3, 86.5 µM in the assay with DU-145 and 131 µM in the assay with LNCaP [1].
For `C=C/C=C/[C@@H]1CC2=CC(=O)CC[C@]2(C)[C@H]2CC[C@]3(C)C(=O)CC[C@H]3[C@H]12`, the IC50 is 51.7 µM with PC-3, 21.3 µM in the assay with DU-145 and 33.5 µM in the assay with LNCaP [1].
In the case of `C[C@]12CC[C@H]3[C@@H]([C@H](/C=C/C=C/C=C/[C@@H]4CC5=CC(=O)CC[C@]5(C)[C@H]5CC[C@]6(C)[C@@H](O)CC[C@H]6[C@H]45)CC4=CC(=O)CC[C@@]43C)[C@@H]1CC[C@@H]2O`, the Activity in the assay on LNCaP [2] came out at 83%; in the assay on LNCaP [3], 76%; in the assay on LNCaP [5], 100%; in the assay on LNCaP [6], 100%; with LNCaP [8], 86%; with LNCaP [9], 98%. The Activity in the assay on LNCaP [10] came out at 45%; in the assay with LNCaP [11] it was 83%; in the assay with LNCaP [12], 45%. Also, the IC50 was 13.6 µM in the assay with PC-3, 14.4 µM in the assay with DU-145, 12 µM in the assay on LNCaP [1] and 1.2 µM at Cytochrome P450 3A4 [7]. Further, at Cytochrome P450 3A4 [4], the equilibrium dissociation constant (Kd) was 5.5 µM.
With `C[C@]12CC[C@H]3[C@@H]([C@H](C/C=C/C[C@@H]4CC5=CC(=O)CC[C@]5(C)[C@H]5CC[C@]6(C)[C@@H](O)CC[C@H]6[C@H]45)CC4=CC(=O)CC[C@@]43C)[C@@H]1CC[C@@H]2O`, the equilibrium dissociation constant (Kd) at Cytochrome P450 3A4 [4] was found to be 7.1 µM. Further, the half-maximal inhibitory concentration (IC50) at Cytochrome P450 3A4 [7] turned out to be 6.5 µM.
With `C[C@]12CC[C@H]3[C@@H]([C@H](C/C=C\C[C@@H]4CC5=CC(=O)CC[C@]5(C)[C@H]5CC[C@]6(C)[C@@H](O)CC[C@H]6[C@H]45)CC4=CC(=O)CC[C@@]43C)[C@@H]1CC[C@@H]2O`, the Kd at Cytochrome P450 3A4 [4] was 0.37 µM. For the same molecule, at Cytochrome P450 3A4 [7], the IC50 came to 0.8 µM.
Turning to `C[C@]12CC[C@H]3[C@@H]([C@H](/C=C/C=C/C=C/[C@@H]4CC5=CC(=O)CC[C@]5(C)[C@H]5CC[C@]6(C)[C@H](O)CC[C@H]6[C@H]45)CC4=CC(=O)CC[C@@]43C)[C@@H]1CC[C@H]2O`, the Activity is listed as 84% in the assay on LNCaP [2]; 54% in the assay with LNCaP [3]; 112% in the assay with LNCaP [5]; 100% in the assay with LNCaP [6]; 100% in the assay with LNCaP [8]; 84% in the assay with LNCaP [9]. The results for the Activity with LNCaP [10], with LNCaP [11] and with LNCaP [12] were 82%, 86% and 45%, respectively. Besides, the 50% inhibitory concentration (IC50) in the assay on PC-3 amounted to 44.5 µM; with DU-145 it was 21.4 µM; in the assay on LNCaP [1], 37.1 µM; on Cytochrome P450 3A4 [7], 22 µM. The Kd at Cytochrome P450 3A4 [4] is 1.6 µM.
For the molecule `C=C/C=C/[C@@H]1CC2=CC(=O)CC[C@]2(C)[C@H]2CC[C@]3(C)[C@@H](O)CC[C@H]3[C@H]12`, the figures for the IC50 with PC-3, in the assay on DU-145 and with LNCaP [1] were 34.1 µM, 29 µM and 28.8 µM, respectively.
As for `C[C@]12CCC(=O)C=C1C[C@@H](/C=C/C=C/C=C/[C@@H]1CC3=CC(=O)CC[C@]3(C)[C@H]3CC[C@]4(C)C(=O)CC[C@H]4[C@H]13)[C@@H]1[C@@H]2CC[C@]2(C)C(=O)CC[C@@H]12`, the IC50 with PC-3 was determined as 29 µM; in the assay with DU-145, 53.6 µM; with LNCaP [1] it was 72.7 µM; at Cytochrome P450 3A4 [7], 3.6 µM. Further, on Cytochrome P450 3A4 [4], the dissociation constant (Kd) is 1.4 µM.
Take `C=C/C=C/[C@@H]1CC2=CC(=O)CC[C@]2(C)[C@H]2CC[C@]3(C)[C@H](O)CC[C@H]3[C@H]12`: the figures for the concentration for half-maximal inhibition (IC50) in the assay with PC-3, with DU-145 and in the assay on LNCaP [1] were 31.5 µM, 23.8 µM and 16.6 µM, respectively.
With `CC(=O)O[C@]1(C(C)=O)CC[C@H]2[C@@H]3C=C(Cl)C4=CC(=O)[C@@H]5C[C@@H]5[C@]4(C)[C@H]3CC[C@@]21C` [CYPROTERONE ACETATE], the IC50 in the assay with PC-3 came to 56.9 µM; in the assay on DU-145, 50.7 µM; in the assay with LNCaP [1], 59.6 µM.

As usually defined, the IC50 is the midpoint of a concentration-inhibition curve. The term Kd denotes the concentration at which binding is half-saturated.

Values taken from ChEMBL document CHEMBL4837203, “Innovative C2-symmetric testosterone and androstenedione dimers: Design, synthesis, biological evaluation on prostate cancer cell lines and binding study to recombinant CYP3A4” (Eur J Med Chem, 2021).
